Measured values published in ChEMBL document CHEMBL5357039, “Physicochemical characterization of B-hydroxyphenyl phosphine borane derivatives and their evaluation as nuclear estrogen receptor ligands” (RSC Med Chem, 2024).
Activity calls are given as the source filed them. The rule behind the calls is not given here.

How the values were obtained:
[1] = Dissociation constant, pKa of the compound by pH-metric method; format: physicochemical; conditions: in the assay text read “pH-dependent UV absorbance method” for “pH-metric method”
Procedure, shortened: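 Determined from the change in absorbance at λmax in pH-dependent UV spectra, recorded in 20:80 (w/w) methanol–phosphate buffer over pH 6.0–12.0. Meter pH corrected as pH* = pH(recorded) − 0.01. Triplicate measurements.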

Estrogen receptor = biological target: T1, Estrogen receptor (Homo sapiens, UniProt P03372); assay: (§1) Agonist activity at human ERalpha expressed in HEK293 cells assessed as increase in […] activity incubated for 24 hrs by luciferase based microplate reader assay; format: cell-based
T1 sequence (P03372 whole entry): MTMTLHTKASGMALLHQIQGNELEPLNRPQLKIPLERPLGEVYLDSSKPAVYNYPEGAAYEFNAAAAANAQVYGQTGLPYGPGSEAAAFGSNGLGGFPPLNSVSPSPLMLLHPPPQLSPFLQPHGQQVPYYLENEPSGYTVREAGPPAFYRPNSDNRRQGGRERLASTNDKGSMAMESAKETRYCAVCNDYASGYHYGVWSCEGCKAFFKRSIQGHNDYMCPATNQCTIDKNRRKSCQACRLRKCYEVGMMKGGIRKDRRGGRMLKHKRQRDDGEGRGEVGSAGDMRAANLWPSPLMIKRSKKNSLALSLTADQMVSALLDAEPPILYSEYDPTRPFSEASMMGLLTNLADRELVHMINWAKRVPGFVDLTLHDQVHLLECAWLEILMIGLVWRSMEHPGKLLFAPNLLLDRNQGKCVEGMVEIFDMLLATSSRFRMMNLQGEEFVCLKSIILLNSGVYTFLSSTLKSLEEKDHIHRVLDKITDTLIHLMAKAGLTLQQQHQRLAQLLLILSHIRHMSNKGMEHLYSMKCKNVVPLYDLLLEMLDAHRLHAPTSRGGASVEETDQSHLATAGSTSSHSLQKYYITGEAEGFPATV

Lipid bilayer = assay: Immobilized artificial membrane partition coefficient, logK-IAMex of the compound by HPLC analysis; format: physicochemical
Procedure, shortened: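 Run on an IAM.PC.DD2 column. Mobile phase was 0.01 M PBS, or acetonitrile (40% to 25% v/v in 5% steps) in 0.01 M PBS, at pH 7.4. Dead time was taken with methanol. The 100% aqueous value was obtained by linear extrapolation from the acetonitrile runs. Mean of triplicates.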

[2] = 1-Octanol/water partition coefficient, logP of the compound by HPLC analysis; format: physicochemical
[3] = Aqueous stability of the compound in PBS assessed as compound remaining at pH 7.4 incubated for 3 hrs by HPLC analysis; format: physicochemical; conditions: read-out: Stability
Procedure, shortened: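 Test compound at 0.1 mM in acetonitrile/PBS (5:95 v/v), held 3 h at 37 °C. Analysed by reversed-phase C18 HPLC with the column at 37.0 °C and UV detection at the peak wavelength between 220 and 240 nm. Residual % = peak area at 3 h / peak area at t0 × 100. Mean of triplicate runs.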

[4] = biological target: T2, Estrogen receptor (Homo sapiens) (UniProt P03372); assay: as §1; format: cell-based
T2 sequence (whole entry): T1 sequence (P03372 whole entry)

pKa [1] | EC50 (Estrogen receptor) [µM] | logK-IAMex (Lipid bilayer) | logP [2] | remaining at 3 h [3] [%] | Activity [4] | SMILES
11.3 | > 10 | 1.71 | 3.27 | 99 | – | C[P+](C)(Bc1cccc(O)c1)c1ccccc1
10.8 | – | 2.22 | 4.36 | 92.5 | – | CC(C)(C)Cc1ccc(O)cc1
– | 2.68 | – | 3.8 | – | – | Oc1ccc(B[P+](C2CC2)(C2CC2)C2CC2)cc1
11.3 | > 10 | 1.59 | 3.47 | 99.7 | – | CC[P+](Bc1cccc(O)c1)(CC)CC
– | – | – | 6.32 | – | inactive | CCCC[P+](Bc1ccc(O)cc1)(CCCC)CCCC
– | 3.45 | – | 4.93 | – | – | CC(C)[P+](Bc1cccc(O)c1)(c1ccccc1)C(C)C
– | – | – | 6.43 | – | inactive | CCCC[P+](Bc1cccc(O)c1)(CCCC)CCCC
11.1 | – | 2.46 | 4.11 | 97.6 | inactive | CC[P+](Bc1ccc(O)cc1)(CC)c1ccccc1
10.9 | – | 3.05 | 5.74 | 96.2 | – | C[Si](C)(Cc1ccc(O)cc1)c1ccccc1
11.3 | 4.09 | 2.28 | 4.19 | 100 | – | CC[P+](Bc1cccc(O)c1)(CC)c1ccccc1
11.3 | – | 0.8 | 2.44 | 99.9 | inactive | C[P+](C)(C)Bc1ccc(O)cc1
– | > 10 | – | 4.79 | – | – | CC(C)[P+](Bc1ccc(O)cc1)(c1ccccc1)C(C)C
– | – | – | 6.23 | – | inactive | Oc1ccc(B[P+](C2CCCC2)(C2CCCC2)C2CCCC2)cc1
11 | – | 1.81 | 3.28 | 99.3 | – | CC[P+](Bc1ccc(O)cc1)(CC)CC
10.7 | 1.41 | 2.38 | 4.91 | 89.9 | – | C[Si](C)(C)Cc1ccc(O)cc1
11.2 | – | 1.91 | 3.18 | 94.5 | inactive | C[P+](C)(Bc1ccc(O)cc1)c1ccccc1
11.3 | – | 0.81 | 2.55 | 100 | inactive | C[P+](C)(C)Bc1cccc(O)c1
10.7 | – | 2.73 | 5.26 | 99 | – | CC(C)(Cc1ccc(O)cc1)c1ccccc1
– | – | – | 7.22 | – | inactive | Oc1ccc(B[P+](C2CCCCC2)(C2CCCCC2)C2CCCCC2)cc1
– | – | – | 4.56 | – | – | CC(C)[P+](Bc1ccc(O)cc1)(C(C)C)C(C)C
